Blank lines part the entries; values can stand above or below the molecule they belong to.
Experiments:
[1] = biological target: Human immunodeficiency virus type 1 integrase (Human immunodeficiency virus 1, UniProt Q7ZJM1); test: Inhibition of HIV1 integrase strand transfer activity using pre-incubation and wash with Mg2+ cofactor by ELISA based microtiter plate integration assay
Procedure, shortened: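 Preformed IN–substrate DNA complex on microtiter plate, unbound IN washed out; compound preincubated with complex 30 min at 30 °C in 30 mM MOPS pH 7.2, 10 mM DTT, 5% glycerol, 100 μg/mL BSA; Mg2+ 15 mM throughout; strand transfer started with digoxigenin-labeled target DNA, products quantified by anti-Dig ELISA; mean ± sd of three independent experiments.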

[2] = tested on: Human immunodeficiency virus 1; test: Inhibition of wild type HIV1 3B infected in human MT4 cells using cells pre-incubated with compound for 1 hr measured 4 days post viral infection by MTT assay; type: functional, organism-based; settings: Human immunodeficiency virus 1, 3B
Procedure, shortened: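 MT-4 cells (2.5 × 10^4/well, RPMI 1640 + 10% FBS) exposed to compound dilutions 1 h, then infected with HIV-1 IIIB (MOI 0.001 or TCID50 4 to 10); after 4 days viability read by MTT absorbance at 560/690 nm; mean ± sd of three independent experiments.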

[3] = Cytotoxicity against human MT4 cells incubated for 4 days by MTT assay; type: cell-based
Procedure, shortened: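 Uninfected MT-4 cells, 2.5 × 10^4/well, cultured with graded compound concentrations for 4 days; growth inhibition measured by MTT absorbance at 560 and 690 nm.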

[4] = tested on: Human immunodeficiency virus 1; test: Resistance index, ratio of IC50 for HIV1 3B containing integrase N155H mutant to IC50 for wild type HIV1 3B; type: functional
Procedure, shortened: (§1)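 Integrase mutations introduced into pNL432 molecular clone; plasmids transfected into 293T cells, supernatants harvested after 2 days and stored at −80 °C. Mutant and wild-type viruses tested in HeLa-CD4 cells carrying HIV-1 LTR-driven β-galactosidase reporter. Fold change is mutant IC50 over wild-type IC50.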

[5] = tested on: Human immunodeficiency virus 1; test: Resistance index, ratio of IC50 for HIV1 3B containing integrase Y143R mutant to IC50 for wild type HIV1 3B; type: functional; procedure, shortened: as §1
[6] = tested on: Human immunodeficiency virus 1; test: Inhibition of wild type HIV1 3B infected in human MT4 cells using cells pre-incubated with compound for 1 hr measured 4 days post viral infection in presence of 20 mg/ml HSA by MTT assay; type: functional, organism-based; settings: Human immunodeficiency virus 1, 3B
[7] = tested on: Human immunodeficiency virus 1; test: Potency shift, ratio of IC50 for wild type HIV1 3B infected in human MT4 cells in presence of 20 mg/ml HSA to IC50 for wild type HIV1 3B infected in human MT4 cells in absence of HSA; type: functional
Procedure, shortened: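 MT-4 cells (2.5 × 10^4/well) preincubated 1 h with graded compound, then infected with HIV-1 IIIB (MOI 0.001 or TCID50 4 to 10), with or without human serum albumin 20 mg/mL; after 4 days viability read by MTT absorbance at 560/690 nm. Fold-shift = IC50 with HSA over IC50 without.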

[8] = Total clearance in fed rat at 1 mg/kg, iv measured up to 24 hrs; type: ADME, organism-based; parameters: dose 1 mg/kg, route intravenous; settings: in vivo
Procedure, shortened: (§2)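 Intravenous 1 mg/kg, fed conditions; vehicle DMA/PEG/saline (1:4:5) for rats, 50 mM N-methylglucamine in 3% mannitol for dogs and monkeys; rat blood via jugular cannula; plasma collected up to 24 h, centrifuged 16000g 3 min, held at −20 °C; noncompartmental analysis.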

[9] = Terminal half life in fed rat at 1 mg/kg, iv measured up to 24 hrs; type: ADME, organism-based; parameters: dose 1 mg/kg, route intravenous; settings: in vivo, read-out: beta t1/2 (converted); procedure, shortened: as §2
[10] = AUC (0 to infinity) in fed rat at 5 mg/kg, po measured up to 24 hrs; type: ADME, organism-based; parameters: time infinity, dose 5 mg/kg, route oral; settings: plasma
[11] = Half life in fed rat at 5 mg/kg, po measured up to 24 hrs; type: ADME, organism-based; parameters: dose 5 mg/kg, route oral; settings: in vivo
[12] = Volume of distribution at steady state in fed rat at 1 mg/kg, iv measured up to 24 hrs; type: ADME, organism-based; parameters: dose 1 mg/kg, route intravenous; settings: in vivo, read-out: Vdss; procedure, shortened: as §2
[13] = Oral bioavailability in fed rat at 5 mg/kg measured up to 24 hrs; type: ADME, organism-based; settings: in vivo
[14] = Plasma concentration in fed rat at 5 mg/kg, po measured at 24 hrs; type: ADME, organism-based; parameters: dose 5 mg/kg, route oral
[15] = Ratio of Plasma concentration in fed rat at 5 mg/kg, po measured at 24 hrs to IC50 for wild type HIV1 3B infected in human MT4 cells in presence of 20 mg/ml HSA
[16] = Total clearance in fed beagle dog at 1 mg/kg, iv measured up to 24 hrs; type: ADME, organism-based, Canis lupus familiaris; parameters: dose 1 mg/kg, route intravenous; settings: in vivo; procedure, shortened: as §2
[17] = Terminal half life in fed beagle dog at 1 mg/kg, iv measured up to 24 hrs; type: ADME, organism-based, Canis lupus familiaris; parameters: dose 1 mg/kg, route intravenous; settings: in vivo, read-out: beta t1/2 (converted); procedure, shortened: as §2
[18] = Volume of distribution at steady state in fed beagle dog at 1 mg/kg, iv measured up to 24 hrs; type: ADME, organism-based, Canis lupus familiaris; parameters: dose 1 mg/kg, route intravenous; settings: in vivo, read-out: Vdss; procedure, shortened: as §2
[19] = Oral bioavailability in fed beagle dog at 5 mg/kg measured up to 24 hrs; type: ADME, organism-based, Canis lupus familiaris; settings: in vivo
[20] = Total clearance in fed cynomolgus monkey at 1 mg/kg, iv measured up to 24 hrs; type: ADME, organism-based, Macaca fascicularis; parameters: dose 1 mg/kg, route intravenous; settings: in vivo; procedure, shortened: as §2
[21] = Terminal half life in fed cynomolgus monkey at 1 mg/kg, iv measured up to 24 hrs; type: ADME, organism-based, Macaca fascicularis; parameters: dose 1 mg/kg, route intravenous; settings: in vivo, read-out: beta t1/2 (converted); procedure, shortened: as §2
[22] = Volume of distribution at steady state in fed cynomolgus monkey at 1 mg/kg, iv measured up to 24 hrs; type: ADME, organism-based, Macaca fascicularis; parameters: dose 1 mg/kg, route intravenous; settings: in vivo, read-out: Vdss; procedure, shortened: as §2
[23] = Oral bioavailability in fed cynomolgus monkey at 5 mg/kg measured up to 24 hrs; type: ADME, organism-based, Macaca fascicularis; settings: in vivo
[24] = Ratio of Plasma concentration in fed beagle dog at 5 mg/kg, po measured at 24 hrs to IC50 for wild type HIV1 3B infected in human MT4 cells in presence of 20 mg/ml HSA
[25] = Ratio of Plasma concentration in fed cynomolgus monkey at 5 mg/kg, po measured at 24 hrs to IC50 for wild type HIV1 3B infected in human MT4 cells in presence of 20 mg/ml HSA
[26] = Inhibition of CYP450; type: ADME
[27] = tested on: Human immunodeficiency virus 1; test: Resistance index, ratio of IC50 for HIV1 3B containing integrase Q148K mutant to IC50 for wild type HIV1 3B

Chain of Human immunodeficiency virus type 1 integrase (Q7ZJM1 whole entry): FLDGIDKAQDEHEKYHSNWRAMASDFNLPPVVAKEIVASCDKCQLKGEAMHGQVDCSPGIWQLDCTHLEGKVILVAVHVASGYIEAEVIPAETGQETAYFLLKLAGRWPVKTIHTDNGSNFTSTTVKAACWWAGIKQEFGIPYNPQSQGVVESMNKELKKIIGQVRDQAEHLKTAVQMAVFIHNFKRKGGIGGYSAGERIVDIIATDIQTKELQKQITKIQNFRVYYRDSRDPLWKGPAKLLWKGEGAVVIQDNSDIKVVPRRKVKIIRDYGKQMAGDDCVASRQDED

IC50 [1]: 130 nM
Compound: COCCNC(=O)c1[nH]cc(C(=O)NCc2ccc(F)cc2)c(=O)c1O
IC50 [2]: 110 nM
CC50 at 96 h [3]: 16000 nM

IC50 [1]: 300 nM
Compound: O=C(NCCO)c1[nH]cc(C(=O)NCc2ccc(F)cc2)c(=O)c1O
IC50 [2]: 5500 nM
CC50 at 96 h [3]: > 200000 nM

IC50 [1]: 380 nM
Compound: NC(=O)c1[nH]cc(C(=O)NCc2ccc(F)cc2)c(=O)c1O
IC50 [2]: 5500 nM
CC50 at 96 h [3]: 40000 nM

IC50 [1]: 1300 nM
Compound: CNC(=O)c1[nH]cc(C(=O)NCc2ccc(F)cc2)c(=O)c1O
IC50 [2]: 120 nM
CC50 at 96 h [3]: 8500 nM

IC50 [1]: 540 nM
Compound: CN(C)C(=O)c1[nH]cc(C(=O)NCc2ccc(F)cc2)c(=O)c1O
IC50 [2]: 1600 nM
CC50 at 96 h [3]: 5100 nM

Compound: COC(=O)c1[nH]cc(C(=O)NCc2ccc(F)cc2)c(=O)c1O
IC50 [1]: 18 nM
IC50 [2]: 10 nM
CC50 at 96 h [3]: 19000 nM
Ratio IC50 [4]: 21
Ratio IC50 [5]: 1.5
IC50 [6]: 120 nM
Ratio IC50 [7]: 12
clearance [8]: 1.2 mL/min/kg
half-life [9]: 4.7 h
AUC(0-inf) [10]: 41200 ng·h/mL
half-life [11]: 4.2 h
Vd [12]: 0.2 L/kg
bioavailability [13]: 53%
concentration at 24 h [14]: 130 ng/mL
Ratio [15]: 3.4
clearance [16]: 0.84 mL/min/kg
half-life [17]: 3.8 h
Vd [18]: 0.14 L/kg
bioavailability [19]: 46%
clearance [20]: 2.4 mL/min/kg
half-life [21]: 5.3 h
Vd [22]: 0.3 L/kg
bioavailability [23]: 22%
Ratio [24]: 6
Ratio [25]: 1.6
inhibition (INH) [26]: Not Active
Ratio IC50 [27]: 200

IC50 [1]: 10 nM
Compound: O=C(O)c1[nH]cc(C(=O)NCc2ccc(F)cc2)c(=O)c1O
IC50 [2]: 1400 nM
CC50 at 96 h [3]: > 200000 nM

Compound: COc1cc2c(cc1Cc1cccc(Cl)c1F)c(=O)c(C(=O)O)cn2[C@H](CO)C(C)C [ELVITEGRAVIR]
IC50 [2]: 1.3 nM
IC50 [6]: 29 nM

Compound: Cc1nnc(C(=O)NC(C)(C)c2nc(C(=O)NCc3ccc(F)cc3)c(O)c(=O)n2C)o1 [RALTEGRAVIR]
IC50 [2]: 6.2 nM
IC50 [6]: 29 nM

From ChEMBL document CHEMBL2169855, “Carbamoyl pyridone HIV-1 integrase inhibitors. 1. Molecular design and establishment of an advanced two-metal binding pharmacophore” (J Med Chem, 2012)
